Reference: ChEMBL document CHEMBL1130129, “Immunologically specific activation of a cephalosporin derivative of mitomycin C by monoclonal antibody beta-lactamase conjugates” (J Med Chem, 1997)
pIC50: −log10 of the molar value.

What was measured:
Format in all cases: functional, cell-based
[1] = test system: Clone 62; experiment: Inhibitory activity against clone62, a mouse melanoma cell line in presence of Enterobacter cloacae bL
Outline: (§1)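 Adherent cells (4000 or 8000/well, 18 h, 37 °C, IMDM/10% FBS) washed with RPMI/10% FBS. Exposed 1 h at 37 °C to graded compound concentrations together with purified E. cloacae β-lactamase (10 µg/mL), then washed and cultured 18 h. [3H]thymidine pulse at 1 µCi/well (18 h or 6 h by seeding density). IC50 is 50% incorporation relative to untreated controls; five independent experiments.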

[2] = test system: H2987 cell line; experiment: Inhibitory activity against H2987, human lung adenocarcinoma cell line in absence of Enterobacter cloacae bL
Outline: (§2)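 Cells plated at 4000 or 8000/well in IMDM with 10% FBS, left to adhere 18 h at 37 °C, then washed with RPMI/10% FBS. Compound exposure 1 h at 37 °C with no enzyme, followed by IMDM wash and 18 h culture. [3H]thymidine pulse at 1 µCi/well (18 h at 4000 cells/well, 6 h at 8000). IC50 is the concentration giving 50% incorporation versus untreated cells; mean of five experiments.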

[3] = test system: H2987 cell line; experiment: Inhibitory activity against H2987, human lung adenocarcinoma cell line in presence of Enterobacter cloacae bL; outline: as §1
[4] = test system: Clone 62; experiment: Inhibitory activity against clone62, a mouse melanoma cell line in absence of Enterobacter cloacae bL; outline: as §2

In the case of `CO[C@@]12[C@H](COC(N)=O)C3=C(C(=O)C(C)=C(NCC4=C(C(=O)O)N5C(=O)[C@@H](NC(=O)CCCC(=O)O)[C@H]5SC4)C3=O)N1C[C@@H]1N[C@@H]12`, the pIC50 [1] was 5.52, the pIC50 [2] was 4.58 and the pIC50 [3] was 5.92. It also gave a pIC50 [4] of 4.52.
For `CO[C@@]12[C@H](COC(N)=O)C3=C(C(=O)C(C)=C(NCC4=C(C(=O)O)N5C(=O)[C@@H](NC(=O)Cc6ccccc6)[C@H]5SC4)C3=O)N1C[C@@H]1N[C@@H]12`, the pIC50 [1] was 5.85, the pIC50 [2] was 4.98 and the pIC50 [3] was 5.55. It also gave a pIC50 [4] of 5.46.
In the case of `CO[C@@]12[C@H](COC(N)=O)C3=C(C(=O)C(C)=C(N)C3=O)N1C[C@@H]1N[C@@H]12` [MITOMYCIN], the pIC50 [2] was 5.80 and the pIC50 [4] was 5.82.
